pIC50: −log10 of the molar value.
Experiments:
Mus musculus [1] = test: In vivo inhibition of mTORC2-mediated phosphorylation of AKT at […] in human PC3 cells xenografted into athymic nude mouse at 100 mg/kg, po after 16 hrs by Western blotting analysis relative to control; format: functional; conditions: PC-3, 16 h
How it was run: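 Human PC-3 cells were implanted subcutaneously into the hindflank of male nude mice aged 5−8 weeks, at 3 × 10^6 cells (passages 10−14, >95% viability) in ice-cold HBSS. At a tumor size of 200−500 mg, mice got one oral 100 mg/kg dose. Tumors were taken at 1, 4, 8, 16, 24 and 32 h. Lysates (n = 5 per group) were pooled, and phospho-AKT (T308) was read by Western blot, normalized to α-tubulin.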

[2] = target: Phosphatidylinositol 4,5-bisphosphate 3-kinase catalytic subunit gamma isoform (Homo sapiens, UniProt P48736); test: Inhibition of PI3Kgamma (unknown origin)
[3] = target: RAC-alpha serine/threonine-protein kinase (Homo sapiens, UniProt P31749); test: Inhibition of AKT1 (unknown origin)
Mus musculus [4] = test: In vivo inhibition of mTORC2-mediated phosphorylation of AKT at serine 473 in human MCF7 cells xenografted into athymic nude mouse at 100 mg/kg, po after 1 hr by Western blotting analysis relative to control; format: functional; conditions: MCF7, 1 h
How it was run: (§1)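 MCF-7 cells (DMEM, 10% FBS) were implanted subcutaneously at 5 × 10^6 cells in 50% cold HBSS/50% growth-factor-reduced matrigel into the hindflank of 5−8 week old female nude mice. At tumor size 40−150 mg, mice received a single oral dose of 100 mg/kg. Tumor lysates were pooled per group. Phospho-AKT (S473, T308), p70S6K (T389), S6 (S240/244) and 4E-BP1 (T37/46) were measured by Western blot normalized to α-tubulin.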

Casein kinase II = Casein kinase II (Homo sapiens, UniProt P19784+P67870+P68400); test: Inhibition of CK2 (unknown origin); format: protein-complex assay
Mus musculus [5] = test: In vivo inhibition of mTORC1-mediated phosphorylation of pS6 at (serine 240/244) in human PC3 cells xenografted into athymic nude mouse at 100 mg/kg, po after 1 hr by Western blotting analysis relative to control; format: functional; conditions: PC-3, 1 h
How it was run: (§2)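 PC-3 cells grown in DMEM with 20% FBS were implanted subcutaneously at 3 × 10^6 cells in ice-cold HBSS into the hindflank of 5−8 week old male nude mice. At tumor size 200−500 mg, mice received a single oral dose of 100 mg/kg. Plasma and tumors were collected at 1, 4, 8, 16, 24 and 32 h. Tumor lysates from each group (n = 5) were pooled. Phospho-proteins were quantified by Western blot and normalized to α-tubulin.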

Mus musculus [6] = test: In vivo inhibition of mTORC2-mediated phosphorylation of AKT at […] in human MCF7 cells xenografted into athymic nude mouse at 100 mg/kg, po after 24 hrs by Western blotting analysis relative to control; format: functional; conditions: MCF7, 24 h; how it was run: as §1
Mus musculus [7] = test: In vivo inhibition of mTORC2-mediated phosphorylation of AKT at serine 473 in human PC3 cells xenografted into athymic nude mouse at 100 mg/kg, po after 16 hrs by Western blotting analysis relative to control; format: functional; conditions: PC-3, 16 h; how it was run: as §2
[8] = Drug uptake in tumor of athymic mouse xenografted with human PC3 cells at 100 mg/kg, po after 4 hrs; format: ADME, organism-based, Neoplasm, PC-3; design: dose 100 mg/kg, route oral; conditions: read-out: Drug uptake
How it was run: (§3)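 PC-3 cells (3 × 10⁶, passages 10–14, in ice-cold HBSS) were implanted sc in 5–8 week old male nude mice. Tumors of 200–500 mg received a single oral 100 mg/kg dose. Plasma and tumor were collected at 1, 4, 8, 16, 24 and 32 h and homogenized in buffer. Lysates were pooled per group (n = 5), and phospho-proteins were measured by Western blot normalized to α-tubulin.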

Mus musculus [9] = test: In vivo inhibition of mTORC1-mediated phosphorylation of 4EBP1 at ([…]) in human PC3 cells xenografted into athymic nude mouse at 100 mg/kg, po after 24 hrs by Western blotting analysis relative to control; format: functional; conditions: PC-3, 24 h; how it was run: as §2
[10] = Drug uptake in tumor of athymic mouse xenografted with human PC3 cells at 100 mg/kg, po after 16hrs; format: ADME, organism-based, Neoplasm, PC-3; design: dose 100 mg/kg, route oral; conditions: read-out: Drug uptake; how it was run: as §3
[11] = Oral bioavailability in Beagle dog at 3 mg/kg; format: ADME, organism-based, Canis lupus familiaris; conditions: in vivo
How it was run: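 For single-dose PK, compound was given intravenously and by oral gavage as a solution in EPW (5% ethanol/45% PEG400/water + 1:2 HCl m/m). Doses were 10 mg/kg in female athymic nude mice and 3 mg/kg in female CD rats and male beagle dogs.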

Cytochrome P450 3A4 = Cytochrome P450 3A4 (Homo sapiens, UniProt P08684); test: Inhibition of CYP3A4 (unknown origin); format: ADME
Cytochrome P450 3A4, sequence (P08684 whole entry): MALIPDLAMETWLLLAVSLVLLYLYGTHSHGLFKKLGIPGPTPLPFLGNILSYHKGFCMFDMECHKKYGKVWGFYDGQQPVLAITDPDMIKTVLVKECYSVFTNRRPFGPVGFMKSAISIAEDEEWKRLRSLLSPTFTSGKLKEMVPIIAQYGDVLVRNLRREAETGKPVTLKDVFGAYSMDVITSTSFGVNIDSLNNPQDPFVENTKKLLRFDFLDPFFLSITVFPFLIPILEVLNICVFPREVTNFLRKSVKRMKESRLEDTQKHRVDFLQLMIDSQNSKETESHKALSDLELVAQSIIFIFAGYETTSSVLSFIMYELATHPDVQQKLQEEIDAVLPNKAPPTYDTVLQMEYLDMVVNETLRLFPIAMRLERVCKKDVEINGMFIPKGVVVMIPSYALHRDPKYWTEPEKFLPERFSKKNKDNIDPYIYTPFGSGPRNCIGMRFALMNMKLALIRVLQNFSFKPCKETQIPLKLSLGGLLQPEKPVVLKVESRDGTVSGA

Casein kinase II, sequence (P67870 whole entry): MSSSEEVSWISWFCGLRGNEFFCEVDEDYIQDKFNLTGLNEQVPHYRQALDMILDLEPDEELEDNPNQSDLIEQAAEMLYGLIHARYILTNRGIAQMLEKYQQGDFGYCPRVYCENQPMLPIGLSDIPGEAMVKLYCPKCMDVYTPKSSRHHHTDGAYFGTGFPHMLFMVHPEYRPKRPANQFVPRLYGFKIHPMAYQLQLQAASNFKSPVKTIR
Casein kinase II, sequence (P68400 whole entry): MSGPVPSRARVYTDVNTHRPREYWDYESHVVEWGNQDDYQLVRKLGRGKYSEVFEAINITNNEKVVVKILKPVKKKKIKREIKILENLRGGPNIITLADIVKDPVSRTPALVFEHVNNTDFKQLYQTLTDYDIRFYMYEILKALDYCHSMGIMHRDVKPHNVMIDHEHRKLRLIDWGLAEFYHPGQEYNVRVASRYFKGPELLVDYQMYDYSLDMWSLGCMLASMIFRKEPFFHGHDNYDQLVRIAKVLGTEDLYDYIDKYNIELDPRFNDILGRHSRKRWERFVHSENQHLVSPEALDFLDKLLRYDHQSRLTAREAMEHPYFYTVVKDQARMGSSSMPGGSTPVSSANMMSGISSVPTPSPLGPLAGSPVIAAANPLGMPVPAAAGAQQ
Casein kinase II, sequence (P19784 whole entry): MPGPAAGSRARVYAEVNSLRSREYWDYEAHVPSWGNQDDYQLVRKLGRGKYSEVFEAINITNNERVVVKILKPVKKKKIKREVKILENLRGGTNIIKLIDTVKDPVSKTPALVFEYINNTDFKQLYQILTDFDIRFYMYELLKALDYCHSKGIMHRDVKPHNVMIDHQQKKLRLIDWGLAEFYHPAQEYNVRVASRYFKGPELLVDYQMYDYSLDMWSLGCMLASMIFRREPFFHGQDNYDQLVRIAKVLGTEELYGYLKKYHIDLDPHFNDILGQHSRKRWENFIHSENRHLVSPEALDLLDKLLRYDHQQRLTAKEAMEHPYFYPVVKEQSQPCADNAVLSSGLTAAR
RAC-alpha serine/threonine-protein kinase, sequence (P31749 whole entry): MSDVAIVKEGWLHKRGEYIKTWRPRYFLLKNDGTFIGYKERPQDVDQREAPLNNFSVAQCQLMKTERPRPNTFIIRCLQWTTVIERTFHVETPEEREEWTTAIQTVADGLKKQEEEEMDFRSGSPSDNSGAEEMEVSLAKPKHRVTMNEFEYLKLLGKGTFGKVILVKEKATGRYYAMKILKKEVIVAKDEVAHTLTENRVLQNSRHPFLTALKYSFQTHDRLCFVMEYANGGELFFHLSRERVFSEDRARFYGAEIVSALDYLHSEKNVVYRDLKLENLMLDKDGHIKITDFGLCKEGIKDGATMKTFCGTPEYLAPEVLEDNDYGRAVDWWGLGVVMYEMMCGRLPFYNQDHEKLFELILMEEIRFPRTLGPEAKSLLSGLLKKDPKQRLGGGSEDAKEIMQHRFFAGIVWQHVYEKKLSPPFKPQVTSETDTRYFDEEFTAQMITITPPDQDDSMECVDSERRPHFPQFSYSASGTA
Phosphatidylinositol 4,5-bisphosphate 3-kinase catalytic subunit gamma isoform, sequence (P48736 whole entry, canonical isoform): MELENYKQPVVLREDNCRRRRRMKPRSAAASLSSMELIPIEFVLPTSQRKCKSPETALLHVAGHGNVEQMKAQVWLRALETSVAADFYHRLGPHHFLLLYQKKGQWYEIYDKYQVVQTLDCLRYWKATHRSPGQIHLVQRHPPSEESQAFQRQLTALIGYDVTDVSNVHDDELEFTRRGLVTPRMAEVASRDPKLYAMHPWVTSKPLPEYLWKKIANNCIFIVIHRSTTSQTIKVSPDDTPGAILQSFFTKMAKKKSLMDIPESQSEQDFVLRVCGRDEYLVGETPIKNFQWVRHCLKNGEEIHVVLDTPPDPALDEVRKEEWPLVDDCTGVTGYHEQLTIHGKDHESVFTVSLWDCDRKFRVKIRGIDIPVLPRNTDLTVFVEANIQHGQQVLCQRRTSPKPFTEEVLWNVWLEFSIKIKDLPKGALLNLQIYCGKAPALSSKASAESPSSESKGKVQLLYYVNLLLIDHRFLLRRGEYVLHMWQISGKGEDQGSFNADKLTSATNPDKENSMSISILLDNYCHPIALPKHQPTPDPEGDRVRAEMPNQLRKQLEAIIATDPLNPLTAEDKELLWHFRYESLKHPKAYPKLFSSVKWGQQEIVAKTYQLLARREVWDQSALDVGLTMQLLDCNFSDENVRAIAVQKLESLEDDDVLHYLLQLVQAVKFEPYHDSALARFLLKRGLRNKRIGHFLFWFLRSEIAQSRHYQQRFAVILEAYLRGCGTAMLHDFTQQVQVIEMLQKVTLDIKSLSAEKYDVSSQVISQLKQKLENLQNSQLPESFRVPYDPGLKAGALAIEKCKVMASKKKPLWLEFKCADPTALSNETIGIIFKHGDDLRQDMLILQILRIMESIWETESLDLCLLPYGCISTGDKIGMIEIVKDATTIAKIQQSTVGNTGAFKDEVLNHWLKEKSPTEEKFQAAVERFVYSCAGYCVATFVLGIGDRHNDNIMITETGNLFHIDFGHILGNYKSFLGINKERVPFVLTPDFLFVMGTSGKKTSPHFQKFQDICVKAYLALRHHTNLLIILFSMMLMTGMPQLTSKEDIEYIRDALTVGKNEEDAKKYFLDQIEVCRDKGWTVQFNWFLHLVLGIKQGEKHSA

pIC50 [2]: < 5.30
pIC50 [3]: < 5.46
pIC50 (Casein kinase II): < 5.00
concentration at 4 h [8]: 18.6 µM
concentration at 16 h [10]: 7.34 µM
bioavailability [11]: 69.6%
INH (Cytochrome P450 3A4): 24.6 µM
SMILES: Cc1c(C(=O)N2CCOc3ccc(-c4ccc(N)nc4)cc3C2)ccc(S(C)(=O)=O)c1F
inhibition in vivo at 100 mg/kg (Mus musculus [1]): 36%
inhibition in vivo at 100 mg/kg (Mus musculus [4]): 93%
inhibition in vivo at 100 mg/kg (Mus musculus [5]): 88%
inhibition in vivo at 100 mg/kg (Mus musculus [6]): -39%
inhibition in vivo at 100 mg/kg (Mus musculus [7]): 55%
inhibition in vivo at 100 mg/kg (Mus musculus [9]): 19%

From ChEMBL document CHEMBL2331117 (J Med Chem, 2013)
